Measurements reported in ChEMBL document CHEMBL1144468, “Stepwise exposure of Staphylococcus aureus to pleuromutilins is associated with stepwise acquisition of mutations in rplC and minimally affects susceptibility to retapamulin” (2007).
Values after ≈ are worked out from the molar mass of the structure shown.

Tests used:
Format in all cases: functional
Staphylococcus aureus [1] = test: Antibacterial activity against Staphylococcus aureus 2A1-7 fast2 with rplC D159Y and unmapped mutation
Summary of the method: (§1)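 Fast-growing variants of slow third-step mutants. Single colonies were streaked on unsupplemented LB agar and held more than 3 days at 37°C. At least 2 fast-growing colonies per mutant were purified on LB agar, then taken for MIC testing and sequencing.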

Staphylococcus aureus [2] = test: Antibacterial activity against Staphylococcus aureus RN4220 with rplC G155R mutation
Summary of the method: (§2)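 Spontaneous first-step mutants of S. aureus RN4220. An overnight brain heart infusion culture was plated on LB agar with 1.0 µg/ml tiamulin. Colonies were patched to drug-free LB for 16 h at 37°C, then replica plated on LB agar with 1, 5, 10 and 20 µg/ml tiamulin. The rplC (L3) mutation was identified by colony PCR and sequencing.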

Staphylococcus aureus [3] = test: Antibacterial activity against Staphylococcus aureus RN4220 with rplC D159Y mutation; summary of the method: as §2
Staphylococcus aureus [4] = test: Antibacterial activity against Staphylococcus aureus 2A1-1 fast2 with rplC D159Y and unmapped mutation; summary of the method: as §1
Staphylococcus aureus [5] = test: Antibacterial activity against Staphylococcus aureus RN4220 with rplC S158L mutation; summary of the method: as §2
Staphylococcus aureus [6] = test: Antibacterial activity against Staphylococcus aureus RN4220 with rplC G152D and G155R mutation
Summary of the method: (§3)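 Second-step mutants came from the first-step L3 G152D RN4220 mutant. An overnight culture (2 x 10^9 CFU total) was plated on LB agar with 10 µg/ml tiamulin. Colonies were recultured on 10 µg/ml tiamulin to confirm resistance. L3 was sequenced after colony PCR.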

Staphylococcus aureus [7] = test: Antibacterial activity against Staphylococcus aureus RN4220 with rplC G152D mutation; summary of the method: as §2
Staphylococcus aureus [8] = test: Antibacterial activity against wild type Staphylococcus aureus RN4220
Staphylococcus aureus [9] = test: Antibacterial activity against Staphylococcus aureus 2A1-7 with rplC G152D, D159Y and unmapped mutation
Summary of the method: (§4)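 Third-step mutants: second-step mutants were plated on five other pleuromutilins, each at 2 times its own MIC. Colonies appearing after extended incubation were replated at the selective concentration to confirm resistance. L3 was sequenced by colony PCR. These isolates grow very slowly; colonies form on blood agar only after more than 72 h.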

Staphylococcus aureus [10] = test: Antibacterial activity against Staphylococcus aureus 2A1-7 fast1 with rplC D159Y and unmapped mutation; summary of the method: as §1
Staphylococcus aureus [11] = test: Antibacterial activity against Staphylococcus aureus 2A1-8 with rplC G152D, D159Y and unmapped mutation; summary of the method: as §4
Staphylococcus aureus [12] = test: Antibacterial activity against Staphylococcus aureus RN4220 with rplC G152D and D159Y mutation; summary of the method: as §3
Staphylococcus aureus [13] = test: Antibacterial activity against Staphylococcus aureus 2A1-1 fast1 with rplC D159Y and unmapped mutation; summary of the method: as §1
Staphylococcus aureus [14] = test: Antibacterial activity against Staphylococcus aureus RN4220 with rplC G152D, D159Y and G144R mutation; summary of the method: as §4
Staphylococcus aureus [15] = test: Antibacterial activity against Staphylococcus aureus 2A1-1 with rplC G152D, D159Y and unmapped mutation; summary of the method: as §4
Staphylococcus aureus [16] = test: Antibacterial activity against Staphylococcus aureus RN4220 with rplC G152D, D159Y, G155R and H134N mutation; summary of the method: as §4
Staphylococcus aureus [17] = test: Antibacterial activity against Staphylococcus aureus RN4220 with rplC G152D, D159Y, G155R and A150T mutation; summary of the method: as §4
Staphylococcus aureus [18] = test: Antibacterial activity against Staphylococcus aureus RN4220 with rplC G152D, D159Y and G155R mutation; summary of the method: as §4

Row | SMILES | MIC (Staphylococcus aureus [1]) [µg/mL] | MIC (Staphylococcus aureus [2]) [µg/mL] | MIC (Staphylococcus aureus [3]) [µg/mL] | MIC (Staphylococcus aureus [4]) [µg/mL] | MIC (Staphylococcus aureus [5]) [µg/mL] | MIC (Staphylococcus aureus [6]) [µg/mL] | MIC (Staphylococcus aureus [7]) [µg/mL] | MIC (Staphylococcus aureus [8]) [µg/mL] | MIC (Staphylococcus aureus [9]) [µg/mL] | MIC (Staphylococcus aureus [10]) [µg/mL] | MIC (Staphylococcus aureus [11]) [µg/mL] | MIC (Staphylococcus aureus [12]) [µg/mL] | MIC (Staphylococcus aureus [13]) [µg/mL] | MIC (Staphylococcus aureus [14]) [µg/mL] | MIC (Staphylococcus aureus [15]) [µg/mL] | MIC (Staphylococcus aureus [16]) [µg/mL] | MIC (Staphylococcus aureus [17]) [µg/mL] | MIC (Staphylococcus aureus [18]) [µg/mL]
1 | C[C@H]1COc2c(N3CCN(C)CC3)c(F)cc3c(=O)c(C(=O)O)cn1c23.C[C@H]1COc2c(N3CCN(C)CC3)c(F)cc3c(=O)c(C(=O)O)cn1c23.O [LEVOFLOXACIN] | 0.25 | 0.5 | 0.5 | 0.25 | 0.5 | 0.25 | 0.5 | 0.5 | 0.25 | 0.25 | 0.25 | 0.25 | 0.5 | 0.25 | 0.25 | 0.5 | 0.125 | 0.25
2 | CN(C)[C@@H]1C(O)=C(C(N)=O)C(=O)[C@@]2(O)C(O)=C3C(=O)c4c(O)cccc4[C@@](C)(O)[C@H]3C[C@@H]12 [TETRACYCLINE] | 0.25 (≈ 0.563 µM) | 0.25 (≈ 0.563 µM) | 0.25 (≈ 0.563 µM) | 0.25 (≈ 0.563 µM) | 0.25 (≈ 0.563 µM) | 0.25 (≈ 0.563 µM) | 0.25 (≈ 0.563 µM) | 0.25 (≈ 0.563 µM) | ≤ 0.06 | 0.25 (≈ 0.563 µM) | ≤ 0.06 | 0.25 (≈ 0.563 µM) | 0.25 (≈ 0.563 µM) | 0.25 (≈ 0.563 µM) | ≤ 0.06 | 0.25 (≈ 0.563 µM) | 0.25 (≈ 0.563 µM) | 0.25 (≈ 0.563 µM)
3 | O=C(N[C@H](CO)[C@H](O)c1ccc([N+](=O)[O-])cc1)C(Cl)Cl [CHLORAMPHENICOL] | 8 (≈ 24.8 µM) | 8 (≈ 24.8 µM) | 4 (≈ 12.4 µM) | 8 (≈ 24.8 µM) | 4 (≈ 12.4 µM) | 8 (≈ 24.8 µM) | 8 (≈ 24.8 µM) | 4 (≈ 12.4 µM) | 4 (≈ 12.4 µM) | 8 (≈ 24.8 µM) | 4 (≈ 12.4 µM) | 8 (≈ 24.8 µM) | 8 (≈ 24.8 µM) | 8 (≈ 24.8 µM) | 8 (≈ 24.8 µM) | 8 (≈ 24.8 µM) | 8 (≈ 24.8 µM) | 4 (≈ 12.4 µM)
4 | C/C(=C\C(=O)OCCCCCCCCC(=O)O)C[C@@H]1OC[C@H](C[C@@H]2O[C@H]2[C@@H](C)[C@H](C)O)[C@@H](O)[C@H]1O [MUPIROCIN] |  | 0.06 (≈ 0.12 µM) | 0.06 (≈ 0.12 µM) |  | 0.06 (≈ 0.12 µM) | 0.06 (≈ 0.12 µM) | 0.06 (≈ 0.12 µM) | 0.06 (≈ 0.12 µM) |  |  |  | 0.06 (≈ 0.12 µM) |  | 0.06 (≈ 0.12 µM) |  | 0.06 (≈ 0.12 µM) | 0.06 (≈ 0.12 µM) | 0.06 (≈ 0.12 µM)
5 | C=C[C@]1(C)C[C@@H](OC(=O)CS[C@@H]2C[C@H]3CC[C@@H](C2)N3C)[C@]2(C)[C@H](C)CC[C@]3(CCC(=O)[C@H]32)[C@@H](C)[C@@H]1O [RETAPAMULIN] | 0.25 (≈ 0.483 µM) | 0.5 (≈ 0.966 µM) | 0.25 (≈ 0.483 µM) | 0.25 (≈ 0.483 µM) | 0.25 (≈ 0.483 µM) | 1 (≈ 1.93 µM) | 0.25 (≈ 0.483 µM) | ≤ 0.06 | 8 (≈ 15.5 µM) | 0.25 (≈ 0.483 µM) | 2 (≈ 3.86 µM) | 1 (≈ 1.93 µM) | 0.25 (≈ 0.483 µM) | 4 (≈ 7.73 µM) | 8 (≈ 15.5 µM) | 0.125 (≈ 0.241 µM) | 0.25 (≈ 0.483 µM) | 4 (≈ 7.73 µM)
6 | C=C[C@]1(C)C[C@@H](OC(=O)CSCCN(CC)CC)[C@]2(C)[C@H](C)CC[C@]3(CCC(=O)[C@H]32)[C@@H](C)[C@@H]1O [TIAMULIN] | 2 (≈ 4.05 µM) | 4 (≈ 8.1 µM) | 4 (≈ 8.1 µM) | 2 (≈ 4.05 µM) | 2 (≈ 4.05 µM) | 16 (≈ 32.4 µM) | 4 (≈ 8.1 µM) | 0.25 (≈ 0.506 µM) | 64 (≈ 130 µM) | 2 (≈ 4.05 µM) | 32 (≈ 64.8 µM) | 16 (≈ 32.4 µM) | 2 (≈ 4.05 µM) | 32 (≈ 64.8 µM) | 64 (≈ 130 µM) | 2 (≈ 4.05 µM) | 4 (≈ 8.1 µM) | > 64
